ChEMBL document CHEMBL2384952, “Synthesis, antifungal and cytotoxic activities of 2-aryl-3-((piperidin-1-yl)ethyl)thiazolidinones” (Eur J Med Chem, 2013)
Values after ≈ are worked out from the molar mass of the structure shown.

Experiments:
[1] = test system: Vero; assay: Cytotoxicity against African green monkey Vero cells at 12.3 ug/mL by neutral red dye uptake assay relative to control; format: cell-based; conditions: chlorocebus sabaeus
How it was run: (§1)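 Vero cells (over 99% viable by trypan blue exclusion) were exposed to serial compound dilutions in E-MEM, with fresh E-MEM as negative control, for 72 h at 37 °C, 5% CO2. Cells were then given 3.3 mg/L neutral red for 2 h, and the dye was extracted with 50% ethanol/1% acetic acid. A540 was read, and viability was calculated as treated/control absorbance × 100.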

[2] = test system: Vero; assay: Cytotoxicity against African green monkey Vero cells at 25 ug/mL by neutral red dye uptake assay relative to control; format: cell-based; conditions: chlorocebus sabaeus; how it was run: as §1
[3] = test system: Vero; assay: Cytotoxicity against African green monkey Vero cells at 49 ug/mL by neutral red dye uptake assay relative to control; format: cell-based; conditions: chlorocebus sabaeus; how it was run: as §1
[4] = test system: Vero; assay: Cytotoxicity against African green monkey Vero cells at 98 ug/mL by neutral red dye uptake assay relative to control; format: cell-based; conditions: chlorocebus sabaeus; how it was run: as §1
[5] = test system: Vero; assay: Cytotoxicity against African green monkey Vero cells at 197 ug/mL by neutral red dye uptake assay relative to control; format: cell-based; conditions: chlorocebus sabaeus; how it was run: as §1
[6] = test system: Vero; assay: Cytotoxicity against African green monkey Vero cells at 394 ug/mL by neutral red dye uptake assay relative to control; format: cell-based; conditions: chlorocebus sabaeus; how it was run: as §1
[7] = test system: Vero; assay: Cytotoxicity against African green monkey Vero cells at 787 ug/mL by neutral red dye uptake assay relative to control; format: cell-based; conditions: chlorocebus sabaeus; how it was run: as §1
[8] = test system: Vero; assay: Cytotoxicity against African green monkey Vero cells at 1575 ug/mL by neutral red dye uptake assay relative to control; format: cell-based; conditions: chlorocebus sabaeus; how it was run: as §1
[9] = test system: Vero; assay: Cytotoxicity against African green monkey Vero cells at 3150 ug/mL by neutral red dye uptake assay relative to control; format: cell-based; conditions: chlorocebus sabaeus; how it was run: as §1
[10] = test system: Candida parapsilosis; assay: Antifungal activity against Candida parapsilosis after 48 hrs by CLSI M27A3 broth microdilution method; format: functional; conditions: Lodderomyces parapsilosis
How it was run: (§2)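 Yeasts were kept on Sabouraud dextrose agar and subcultured at 35 °C for at least 2 days. They were suspended in saline to McFarland 0.5 and diluted in RPMI. Ten successive dilutions were made from a 1.6 mg/mL DMSO stock per CLSI broth microdilution, then incubated at 37 °C for 48 h. Growth was read visually against a growth-control well, and MIC is the lowest concentration inhibiting growth.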

[11] = test system: Geotrichum; assay: Antifungal activity against Geotrichum species after 48 hrs by CLSI M27A3 broth microdilution method; format: functional; how it was run: as §2
[12] = test system: Papiliotrema laurentii; assay: Antifungal activity against Cryptococcus laurentii after 48 hrs by CLSI M27A3 broth microdilution method; format: functional; how it was run: as §2
[13] = test system: Rhodotorula; assay: Antifungal activity against Rhodotorula species after 48 hrs by CLSI M27A3 broth microdilution method; format: functional; how it was run: as §2
[14] = test system: Candida albicans; assay: Antifungal activity against Candida albicans after 48 hrs by CLSI M27A3 broth microdilution method; format: functional; how it was run: as §2
[15] = test system: Trichosporon asahii; assay: Antifungal activity against Trichosporon asahii after 48 hrs by CLSI M27A3 broth microdilution method; format: functional; how it was run: as §2
[16] = test system: Meyerozyma guilliermondii; assay: Antifungal activity against Candida guilliermondii after 48 hrs by CLSI M27A3 broth microdilution method; format: functional; how it was run: as §2

Compound | Cell viability [1] [%] | Cell viability [2] [%] | Cell viability [3] [%] | Cell viability [4] [%] | Cell viability [5] [%] | Cell viability [6] [%] | MFC [10] [µg/mL] | MIC [10] [µg/mL] | MFC [11] [µg/mL] | MIC [11] [µg/mL] | MFC [12] [µg/mL] | MIC [12] [µg/mL] | MFC [13] [µg/mL] | MIC [13] [µg/mL] | MFC [14] [µg/mL] | MIC [14] [µg/mL] | MFC [15] [µg/mL] | MIC [15] [µg/mL] | MFC [16] [µg/mL] | MIC [16] [µg/mL] | other results
O=C1CSC(c2ccccc2[N+](=O)[O-])N1CCN1CCCCC1 (configuration not stated) | 100 | 100 | 100 | 100 | 100 | 100 | 50 (≈ 149 µM) | 50 (≈ 149 µM) | 25 (≈ 74.5 µM) | 25 (≈ 74.5 µM) | 100 (≈ 298 µM) | 100 (≈ 298 µM) | 25 (≈ 74.5 µM) | 25 (≈ 74.5 µM) | 55 (≈ 164 µM) | 55 (≈ 164 µM) | 100 (≈ 298 µM) | 100 (≈ 298 µM) | 25 (≈ 74.5 µM) | 25 (≈ 74.5 µM) | Cell viability [7]: 100%; Cell viability [8]: 24%; Cell viability [9]: 30%
O=C1CSC(c2cccc(O)c2)N1CCN1CCCCC1 (configuration not stated) | 100 | 100 | 100 | 100 | 100 | 100 | 67 (≈ 219 µM) | 67 (≈ 219 µM) | > 400 | > 400 | 100 (≈ 326 µM) | 100 (≈ 326 µM) | 33.5 (≈ 109 µM) | 33.5 (≈ 109 µM) | 81 (≈ 264 µM) | 81 (≈ 264 µM) | > 400 | > 400 | 100 (≈ 326 µM) | 100 (≈ 326 µM) | Cell viability [7]: 60%; Cell viability [8]: 13%; Cell viability [9]: 11%
O=C1CSC(c2ccc(O)cc2)N1CCN1CCCCC1 (configuration not stated) | 100 | 100 | 96 | 94 | 87 | 76 | 100 (≈ 326 µM) | 100 (≈ 326 µM) | 50 (≈ 163 µM) | 50 (≈ 163 µM) | 100 (≈ 326 µM) | 100 (≈ 326 µM) | 25 (≈ 81.6 µM) | 25 (≈ 81.6 µM) | 100 (≈ 326 µM) | 100 (≈ 326 µM) | 50 (≈ 163 µM) | 50 (≈ 163 µM) | 100 (≈ 326 µM) | 100 (≈ 326 µM) | Cell viability [7]: 57%; Cell viability [8]: 12%; Cell viability [9]: 10%
COc1cccc(C2SCC(=O)N2CCN2CCCCC2)c1 (configuration not stated) | 100 | 97 | 90 | 84 | 66 | 57 | 100 (≈ 312 µM) | 100 (≈ 312 µM) | > 400 | > 400 | 100 (≈ 312 µM) | 100 (≈ 312 µM) | 33.5 (≈ 105 µM) | 33.5 (≈ 105 µM) | 100 (≈ 312 µM) | 100 (≈ 312 µM) | > 400 | > 400 | 100 (≈ 312 µM) | 100 (≈ 312 µM) | Cell viability [7]: 19%; Cell viability [8]: 11%; Cell viability [9]: 6%
Cc1ccc(C2SCC(=O)N2CCN2CCCCC2)cc1 (configuration not stated) | 100 | 100 | 100 | 100 | 85 | 51 | 100 (≈ 328 µM) | 100 (≈ 328 µM) | 100 (≈ 328 µM) | 100 (≈ 328 µM) | 66 (≈ 217 µM) | 66 (≈ 217 µM) | 37.5 (≈ 123 µM) | 37.5 (≈ 123 µM) | 62 (≈ 204 µM) | 62 (≈ 204 µM) | 50 (≈ 164 µM) | 50 (≈ 164 µM) | 100 (≈ 328 µM) | 100 (≈ 328 µM) | Cell viability [7]: 17%; Cell viability [8]: 13%; Cell viability [9]: 12%
O=C1CSC(c2c(Cl)cccc2Cl)N1CCN1CCCCC1 (configuration not stated) | 100 | 100 | 100 | 76 | 75 | 32 | 100 (≈ 278 µM) | 100 (≈ 278 µM) | 50 (≈ 139 µM) | 50 (≈ 139 µM) | 200 (≈ 557 µM) | 200 (≈ 557 µM) | 30 (≈ 83.5 µM) | 30 (≈ 83.5 µM) | 75 (≈ 209 µM) | 75 (≈ 209 µM) | 50 (≈ 139 µM) | 50 (≈ 139 µM) | 200 (≈ 557 µM) | 200 (≈ 557 µM) | Cell viability [7]: 11%; Cell viability [8]: 10%; Cell viability [9]: 7%
OC(Cn1cncn1)(Cn1cncn1)c1ccc(F)cc1F [FLUCONAZOLE] |  |  |  |  |  |  | 1 (≈ 3.27 µM) | 1 (≈ 3.27 µM) | 8 (≈ 26.1 µM) | 8 (≈ 26.1 µM) | 1 (≈ 3.27 µM) | 1 (≈ 3.27 µM) | 26.5 (≈ 86.5 µM) | 26.5 (≈ 86.5 µM) | 1 (≈ 3.27 µM) | 1 (≈ 3.27 µM) | 1 (≈ 3.27 µM) | 1 (≈ 3.27 µM) | 16 (≈ 52.2 µM) | 16 (≈ 52.2 µM) | 
